From ChEMBL document CHEMBL3616441, “Discovery of a Selective and CNS Penetrant Negative Allosteric Modulator of Metabotropic Glutamate Receptor Subtype 3 with Antidepressant and Anxiolytic Activity in Rodents” (J Med Chem, 2015)
Activity calls are given as the source filed them. The calls are words filed in the database; no cut-off is given here.

Each molecule was assayed against Metabotropic glutamate receptor 5 (Rattus norvegicus) (UniProt P31424) (assay: Positive allosteric modulation of rat mGlu5 receptor assessed as calcium mobilization by cell based fluorescence assay).
Chain of Metabotropic glutamate receptor 5 (Rattus norvegicus) (P31424 21-1203 limits assumed): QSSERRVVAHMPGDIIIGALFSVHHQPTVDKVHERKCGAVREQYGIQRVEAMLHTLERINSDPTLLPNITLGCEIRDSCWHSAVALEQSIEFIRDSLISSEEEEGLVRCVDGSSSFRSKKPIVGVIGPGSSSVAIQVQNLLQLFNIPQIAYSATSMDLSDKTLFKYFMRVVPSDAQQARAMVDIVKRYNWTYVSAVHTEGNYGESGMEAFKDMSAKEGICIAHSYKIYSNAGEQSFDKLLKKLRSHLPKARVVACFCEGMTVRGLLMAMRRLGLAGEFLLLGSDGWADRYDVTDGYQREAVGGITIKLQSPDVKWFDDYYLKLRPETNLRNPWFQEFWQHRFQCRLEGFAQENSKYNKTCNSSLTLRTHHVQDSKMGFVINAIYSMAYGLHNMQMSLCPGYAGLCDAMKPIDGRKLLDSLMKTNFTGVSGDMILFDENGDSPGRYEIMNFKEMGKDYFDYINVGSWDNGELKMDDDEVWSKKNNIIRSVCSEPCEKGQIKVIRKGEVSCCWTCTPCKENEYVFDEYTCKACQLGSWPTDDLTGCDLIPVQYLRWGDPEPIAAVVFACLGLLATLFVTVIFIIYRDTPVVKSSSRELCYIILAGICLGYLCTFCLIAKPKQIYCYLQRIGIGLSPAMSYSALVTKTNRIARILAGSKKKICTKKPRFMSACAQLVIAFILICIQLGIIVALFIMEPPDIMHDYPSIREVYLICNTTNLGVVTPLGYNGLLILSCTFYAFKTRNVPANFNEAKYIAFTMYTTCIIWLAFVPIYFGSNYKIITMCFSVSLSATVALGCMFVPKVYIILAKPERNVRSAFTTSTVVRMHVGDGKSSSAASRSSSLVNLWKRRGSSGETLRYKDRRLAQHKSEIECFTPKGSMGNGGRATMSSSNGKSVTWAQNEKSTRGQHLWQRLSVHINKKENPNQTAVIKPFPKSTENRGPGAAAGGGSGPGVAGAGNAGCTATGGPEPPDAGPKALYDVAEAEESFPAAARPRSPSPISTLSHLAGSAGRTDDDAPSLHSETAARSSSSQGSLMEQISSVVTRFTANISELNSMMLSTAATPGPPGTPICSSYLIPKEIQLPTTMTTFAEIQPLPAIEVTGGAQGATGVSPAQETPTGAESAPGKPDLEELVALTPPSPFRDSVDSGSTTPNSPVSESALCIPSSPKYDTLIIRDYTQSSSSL
Assay type: functional

`C[C@@H]1CN(c2cccc(Cl)c2)C(=O)c2cc(COc3ccc(Cl)cn3)nn21` was tested, and the Activity was “Active”.
For `C[C@@H]1CN(c2ccc(F)cc2)C(=O)c2cc(COc3ccc(C#N)cc3)nn21`, the Activity was “Active”.
In the case of `C[C@@H]1CN(c2ccc(F)cc2)C(=O)c2cc(COc3ccc(Cl)cc3)nn21`, the Activity is reported as “Active”.
`COc1ccc(OCc2cc3n(n2)[C@H](C)CN(c2ccc(F)cc2)C3=O)cc1` was tested, and the Activity was “Active”.
`C[C@@H]1CN(c2ccc(F)nc2)C(=O)c2cc(COc3ccc(Cl)cn3)nn21` was tested, and the Activity was “Active”.
In the case of `COc1ccc(N2C[C@@H](C)n3nc(COc4ccc(F)cn4)cc3C2=O)cc1`, the Activity is reported as “Active”.
For `C[C@@H]1CN(c2ccc(Cl)cc2)C(=O)c2cc(COc3ccc(F)cn3)nn21`, the Activity was “Active”.
In the case of `C[C@@H]1CN(c2ccc(F)cc2)C(=O)c2cc(COc3ccc(F)cc3F)nn21`, the Activity is reported as “Active”.
`C[C@@H]1CN(c2ccc(C#N)cc2)C(=O)c2cc(COc3ccc(Cl)cn3)nn21` was tested, and the Activity was “Active”.
`C[C@@H]1CN(c2ccc(F)cc2)C(=O)c2cc(COc3ncccc3F)nn21` was tested, and the Activity was “Active”.
In the case of `C[C@@H]1CN(c2ccccc2Cl)C(=O)c2cc(COc3ccc(Cl)cn3)nn21`, the Activity is reported as “Active”.
In the case of `C[C@@H]1CN(c2ccc(F)cc2)C(=O)c2cc(COc3cccc(F)c3)nn21`, the Activity is reported as “Active”.

Each molecule was assayed against Metabotropic glutamate receptor 3 (Rattus norvegicus, UniProt P31422) (assay: Negative allosteric modulation of rat mGlu3 receptor assessed as calcium mobilization by cell based fluorescence assay).
Chain of Metabotropic glutamate receptor 3 (P31422 whole entry): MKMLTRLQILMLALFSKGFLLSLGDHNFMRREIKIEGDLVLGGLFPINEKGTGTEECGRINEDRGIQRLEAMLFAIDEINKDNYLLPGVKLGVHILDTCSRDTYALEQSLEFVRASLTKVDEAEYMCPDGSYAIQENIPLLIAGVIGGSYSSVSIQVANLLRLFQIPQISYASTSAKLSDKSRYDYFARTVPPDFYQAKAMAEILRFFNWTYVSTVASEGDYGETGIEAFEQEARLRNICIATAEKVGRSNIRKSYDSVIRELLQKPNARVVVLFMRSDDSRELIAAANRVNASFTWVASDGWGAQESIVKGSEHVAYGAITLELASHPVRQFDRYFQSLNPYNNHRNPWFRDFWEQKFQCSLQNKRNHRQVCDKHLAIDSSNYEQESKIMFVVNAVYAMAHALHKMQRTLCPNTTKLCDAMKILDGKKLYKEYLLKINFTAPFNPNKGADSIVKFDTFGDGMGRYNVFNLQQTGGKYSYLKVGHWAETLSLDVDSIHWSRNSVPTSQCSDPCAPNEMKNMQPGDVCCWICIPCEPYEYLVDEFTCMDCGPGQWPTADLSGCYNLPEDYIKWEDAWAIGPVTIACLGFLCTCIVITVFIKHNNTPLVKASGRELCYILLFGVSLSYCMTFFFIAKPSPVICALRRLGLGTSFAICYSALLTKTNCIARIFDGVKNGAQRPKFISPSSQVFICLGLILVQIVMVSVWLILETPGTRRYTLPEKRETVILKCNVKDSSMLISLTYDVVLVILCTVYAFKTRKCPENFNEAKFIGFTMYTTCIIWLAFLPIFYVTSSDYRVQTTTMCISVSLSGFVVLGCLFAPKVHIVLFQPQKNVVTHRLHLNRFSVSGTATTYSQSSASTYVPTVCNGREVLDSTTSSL
Assay type: functional
How it was run: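 Cell line stably expressing rat mGlu3 with the promiscuous G-protein Gα15. Calcium mobilization with fluorescence read-out, inhibition of the glutamate response. Full concentration-response curves, top concentration 30 μM. % Glu Max is the response with 30 μM test compound as a percentage of the maximal response to 100 μM glutamate. Values averaged over n-3.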

Point of comparison: `C[C@@H]1CN(c2cccc(Cl)c2)C(=O)c2cc(COc3ccc(Cl)cn3)nn21`, IC50 558 nM. Against it:
- C[C@@H]1CN(c2ccc(F)cc2)C(=O)c2cc(COc3ccc(C#N)cc3)nn21 — within 1.5-fold, 784 nM
- C[C@@H]1CN(c2ccc(F)cc2)C(=O)c2cc(COc3ccc(Cl)cc3)nn21 — 2.1-fold higher, 1170 nM
- COc1ccc(OCc2cc3n(n2)[C@H](C)CN(c2ccc(F)cc2)C3=O)cc1 — 1.9-fold higher, 1040 nM
- C[C@@H]1CN(c2ccc(F)nc2)C(=O)c2cc(COc3ccc(Cl)cn3)nn21 — within 1.5-fold, 408 nM
- COc1ccc(N2C[C@@H](C)n3nc(COc4ccc(F)cn4)cc3C2=O)cc1 — 1.7-fold lower, 320 nM
- C[C@@H]1CN(c2ccc(Cl)cc2)C(=O)c2cc(COc3ccc(F)cn3)nn21 — 2.8-fold lower, 197 nM
- C[C@@H]1CN(c2ccc(F)cc2)C(=O)c2cc(COc3ccc(F)cc3F)nn21 — within 1.5-fold, 417 nM
- C[C@@H]1CN(c2ccc(C#N)cc2)C(=O)c2cc(COc3ccc(Cl)cn3)nn21 — within 1.5-fold, 539 nM
- C[C@@H]1CN(c2ccc(F)cc2)C(=O)c2cc(COc3ncccc3F)nn21 — 2-fold higher, 1100 nM
- C[C@@H]1CN(c2ccccc2Cl)C(=O)c2cc(COc3ccc(Cl)cn3)nn21 — 1.7-fold lower, 328 nM
- C[C@@H]1CN(c2ccc(F)cc2)C(=O)c2cc(COc3cccc(F)c3)nn21 — within 1.5-fold, 773 nM

Each molecule was assayed against Metabotropic glutamate receptor 3 (Rattus norvegicus) (UniProt P31422) (assay: Negative allosteric modulation of rat mGlu3 receptor assessed as amplitude response at 30 uM relative to glutamate).
Chain of Metabotropic glutamate receptor 3 (Rattus norvegicus) (P31422 23-879 limits assumed): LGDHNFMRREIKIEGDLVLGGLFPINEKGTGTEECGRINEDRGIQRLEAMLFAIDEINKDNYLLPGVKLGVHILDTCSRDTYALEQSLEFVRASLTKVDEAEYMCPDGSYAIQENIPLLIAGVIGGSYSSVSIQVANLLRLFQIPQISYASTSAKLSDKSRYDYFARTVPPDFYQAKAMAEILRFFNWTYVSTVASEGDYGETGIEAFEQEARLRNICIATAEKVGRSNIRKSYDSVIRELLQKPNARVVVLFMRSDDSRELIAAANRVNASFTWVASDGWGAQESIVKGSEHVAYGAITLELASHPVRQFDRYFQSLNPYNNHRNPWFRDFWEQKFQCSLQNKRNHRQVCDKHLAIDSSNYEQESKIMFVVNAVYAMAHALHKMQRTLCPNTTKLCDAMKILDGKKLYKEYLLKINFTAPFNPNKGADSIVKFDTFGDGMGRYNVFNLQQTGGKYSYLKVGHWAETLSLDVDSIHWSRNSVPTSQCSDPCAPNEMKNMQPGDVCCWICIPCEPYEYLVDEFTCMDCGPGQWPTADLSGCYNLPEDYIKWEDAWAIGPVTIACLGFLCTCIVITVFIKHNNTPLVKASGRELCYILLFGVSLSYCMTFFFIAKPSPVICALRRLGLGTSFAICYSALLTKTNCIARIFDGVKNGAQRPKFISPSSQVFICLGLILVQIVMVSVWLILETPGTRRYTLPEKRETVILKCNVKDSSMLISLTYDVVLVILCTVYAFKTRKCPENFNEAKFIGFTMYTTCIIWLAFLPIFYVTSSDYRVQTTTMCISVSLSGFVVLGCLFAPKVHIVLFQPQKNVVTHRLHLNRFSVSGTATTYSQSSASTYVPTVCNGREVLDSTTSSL
How it was run: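 Calcium mobilization in cell line stably expressing rat mGlu3 with promiscuous Gα15; fluorescence read-out; amplitude of glutamate response with 30 μM test compound expressed as percentage of maximal response (100 μM glutamate); average of n = 3.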

Point of comparison: `C[C@@H]1CN(c2ccc(Cl)cc2)C(=O)c2cc(COc3ccc(F)cn3)nn21`, Activity 2.17%. Against it:
- C[C@@H]1CN(c2cccc(Cl)c2)C(=O)c2cc(COc3ccc(Cl)cn3)nn21 — lower, 1.63%
- C[C@@H]1CN(c2ccc(F)cc2)C(=O)c2cc(COc3ccc(C#N)cc3)nn21 — higher, 2.53%
- C[C@@H]1CN(c2ccc(F)cc2)C(=O)c2cc(COc3ccc(Cl)cc3)nn21 — lower, 1.86%
- COc1ccc(OCc2cc3n(n2)[C@H](C)CN(c2ccc(F)cc2)C3=O)cc1 — lower, 1.76%
- C[C@@H]1CN(c2ccc(F)nc2)C(=O)c2cc(COc3ccc(Cl)cn3)nn21 — lower, 1.45%
- COc1ccc(N2C[C@@H](C)n3nc(COc4ccc(F)cn4)cc3C2=O)cc1 — lower, 1.23%
- C[C@@H]1CN(c2ccc(F)cc2)C(=O)c2cc(COc3ccc(F)cc3F)nn21 — lower, 1.7%
- C[C@@H]1CN(c2ccc(C#N)cc2)C(=O)c2cc(COc3ccc(Cl)cn3)nn21 — lower, 1.84%
- C[C@@H]1CN(c2ccc(F)cc2)C(=O)c2cc(COc3ncccc3F)nn21 — higher, 2.22%
- C[C@@H]1CN(c2ccccc2Cl)C(=O)c2cc(COc3ccc(Cl)cn3)nn21 — lower, 1.87%
- C[C@@H]1CN(c2ccc(F)cc2)C(=O)c2cc(COc3cccc(F)c3)nn21 — lower, 1.19%

Each molecule was assayed against Metabotropic glutamate receptor 5 (Rattus norvegicus, UniProt P31424) (assay: Modulation of rat mGlu5 receptor assessed as calcium mobilization by cell based fluorescence assay).
Chain of Metabotropic glutamate receptor 5 (P31424 whole entry): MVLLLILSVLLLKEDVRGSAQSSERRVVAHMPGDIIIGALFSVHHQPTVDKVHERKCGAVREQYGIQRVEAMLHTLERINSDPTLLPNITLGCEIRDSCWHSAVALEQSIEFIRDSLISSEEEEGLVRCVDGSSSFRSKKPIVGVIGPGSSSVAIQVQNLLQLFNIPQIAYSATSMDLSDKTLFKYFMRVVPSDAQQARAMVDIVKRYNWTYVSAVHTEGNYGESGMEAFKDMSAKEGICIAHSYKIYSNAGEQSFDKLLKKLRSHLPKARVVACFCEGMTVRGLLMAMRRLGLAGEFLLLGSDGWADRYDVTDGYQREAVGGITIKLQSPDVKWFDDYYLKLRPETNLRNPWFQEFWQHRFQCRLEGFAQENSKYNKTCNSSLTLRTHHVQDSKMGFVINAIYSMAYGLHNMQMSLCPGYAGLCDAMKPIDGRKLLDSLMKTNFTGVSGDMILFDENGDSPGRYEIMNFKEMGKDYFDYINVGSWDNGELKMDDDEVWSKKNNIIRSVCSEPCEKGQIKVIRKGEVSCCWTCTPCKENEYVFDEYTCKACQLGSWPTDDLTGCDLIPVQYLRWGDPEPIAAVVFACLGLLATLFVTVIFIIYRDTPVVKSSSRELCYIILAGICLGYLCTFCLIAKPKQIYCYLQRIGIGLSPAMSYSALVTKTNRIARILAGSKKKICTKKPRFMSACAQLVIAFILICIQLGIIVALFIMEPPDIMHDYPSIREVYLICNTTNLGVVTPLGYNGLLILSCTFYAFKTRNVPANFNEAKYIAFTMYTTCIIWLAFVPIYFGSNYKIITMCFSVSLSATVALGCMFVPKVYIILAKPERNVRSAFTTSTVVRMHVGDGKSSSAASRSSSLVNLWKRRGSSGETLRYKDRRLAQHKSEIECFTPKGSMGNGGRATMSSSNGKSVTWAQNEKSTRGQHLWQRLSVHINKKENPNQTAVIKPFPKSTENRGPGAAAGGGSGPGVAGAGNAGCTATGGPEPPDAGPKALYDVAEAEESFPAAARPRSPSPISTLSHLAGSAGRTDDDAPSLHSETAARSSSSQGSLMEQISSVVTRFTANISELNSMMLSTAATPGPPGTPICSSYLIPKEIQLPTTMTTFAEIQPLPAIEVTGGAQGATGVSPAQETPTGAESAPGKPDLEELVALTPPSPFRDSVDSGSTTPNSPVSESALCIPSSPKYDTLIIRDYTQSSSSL
Assay type: functional
How it was run: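 Calcium mobilization assay with fluorescence read-out in cells expressing mGlu5; full concentration-response curves; % Glu Max is the amplitude of response with 30 μM test compound as a percentage of the maximal response to 100 μM glutamate; values averaged over n-3.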

Point of comparison: `COc1ccc(OCc2cc3n(n2)[C@H](C)CN(c2ccc(F)cc2)C3=O)cc1`, EC50 1340 nM. Against it:
- C[C@@H]1CN(c2cccc(Cl)c2)C(=O)c2cc(COc3ccc(Cl)cn3)nn21 — 2.1-fold higher, 2870 nM
- C[C@@H]1CN(c2ccc(F)cc2)C(=O)c2cc(COc3ccc(C#N)cc3)nn21 — within 1.5-fold, 1940 nM
- C[C@@H]1CN(c2ccc(F)cc2)C(=O)c2cc(COc3ccc(Cl)cc3)nn21 — 2.2-fold lower, 604 nM
- C[C@@H]1CN(c2ccc(F)nc2)C(=O)c2cc(COc3ccc(Cl)cn3)nn21 — higher, > 10000 nM
- COc1ccc(N2C[C@@H](C)n3nc(COc4ccc(F)cn4)cc3C2=O)cc1 — within 1.5-fold, 1380 nM
- C[C@@H]1CN(c2ccc(Cl)cc2)C(=O)c2cc(COc3ccc(F)cn3)nn21 — 3.7-fold lower, 364 nM
- C[C@@H]1CN(c2ccc(F)cc2)C(=O)c2cc(COc3ccc(F)cc3F)nn21 — 4.4-fold lower, 307 nM
- C[C@@H]1CN(c2ccc(C#N)cc2)C(=O)c2cc(COc3ccc(Cl)cn3)nn21 — 2.5-fold higher, 3320 nM
- C[C@@H]1CN(c2ccc(F)cc2)C(=O)c2cc(COc3ncccc3F)nn21 — 3.2-fold higher, 4300 nM
- C[C@@H]1CN(c2ccccc2Cl)C(=O)c2cc(COc3ccc(Cl)cn3)nn21 — 4.1-fold higher, 5450 nM
- C[C@@H]1CN(c2ccc(F)cc2)C(=O)c2cc(COc3cccc(F)c3)nn21 — 18-fold lower, 73 nM

Each molecule was assayed against Metabotropic glutamate receptor 5 (Rattus norvegicus) (UniProt P31424) (assay: Modulation of rat mGlu5 receptor assessed as assessed as calcium mobilization at 30 uM by cell based fluorescence assay).
Assay type: functional

Point of comparison: `C[C@@H]1CN(c2ccc(F)nc2)C(=O)c2cc(COc3ccc(Cl)cn3)nn21`, Activity 30.6%. Against it:
- C[C@@H]1CN(c2cccc(Cl)c2)C(=O)c2cc(COc3ccc(Cl)cn3)nn21 — higher, 65.8%
- C[C@@H]1CN(c2ccc(F)cc2)C(=O)c2cc(COc3ccc(C#N)cc3)nn21 — higher, 38.6%
- C[C@@H]1CN(c2ccc(F)cc2)C(=O)c2cc(COc3ccc(Cl)cc3)nn21 — higher, 81.8%
- COc1ccc(OCc2cc3n(n2)[C@H](C)CN(c2ccc(F)cc2)C3=O)cc1 — higher, 40.2%
- COc1ccc(N2C[C@@H](C)n3nc(COc4ccc(F)cn4)cc3C2=O)cc1 — higher, 32.3%
- C[C@@H]1CN(c2ccc(Cl)cc2)C(=O)c2cc(COc3ccc(F)cn3)nn21 — higher, 51.6%
- C[C@@H]1CN(c2ccc(F)cc2)C(=O)c2cc(COc3ccc(F)cc3F)nn21 — higher, 82.3%
- C[C@@H]1CN(c2ccc(C#N)cc2)C(=O)c2cc(COc3ccc(Cl)cn3)nn21 — lower, 23.1%
- C[C@@H]1CN(c2ccc(F)cc2)C(=O)c2cc(COc3ncccc3F)nn21 — higher, 78.5%
- C[C@@H]1CN(c2ccccc2Cl)C(=O)c2cc(COc3ccc(Cl)cn3)nn21 — higher, 51%
- C[C@@H]1CN(c2ccc(F)cc2)C(=O)c2cc(COc3cccc(F)c3)nn21 — higher, 86.1%
